Data as given in ChEMBL document CHEMBL1124735, “Dehydrogenase binding by tiazofurin anabolites” (J Med Chem, 1990).

How the values were obtained:
[1] = molecular target: Glutamate dehydrogenase 1, mitochondrial (Bos taurus, UniProt P00366); assay: In vitro inhibitory activity against bovine liver glutamate dehydrogenase (GDH)
Alcohol dehydrogenase [2] = molecular target: T1, Alcohol dehydrogenase (Equus caballus, UniProt P00327+P00328); assay: In vitro inhibitory activity against horse liver Alcohol dehydrogenase
[3] = molecular target: L-lactate dehydrogenase B chain (Sus scrofa, UniProt P00336); assay: In vitro inhibitory activity against pig heart lactate dehydrogenase (LDH)
In short: (§1)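 Pig heart enzymes (cytoplasmic MDH or LDH, from ammonium sulfate suspension) assayed in 0.05 M Tris HCl pH 9.0, with NAD as substrate; rates from NADH appearance by A340 (ε 6.22 mM⁻¹cm⁻¹) or fluorescence calibrated against NADH standards. Run at least in duplicate; kinetic constants from Lineweaver-Burk plots by linear regression.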

Alcohol dehydrogenase [4] = molecular target: T1, Alcohol dehydrogenase; assay: Dissociation constant from Alcohol dehydrogenase; format: protein assay
[5] = molecular target: T2, Malate dehydrogenase, cytoplasmic (Sus scrofa, UniProt P11708); assay: In vitro inhibitory activity against pig heart cytoplasmic malate dehydrogenase (MDH); in short: as §1
T2 sequence (P11708 whole entry): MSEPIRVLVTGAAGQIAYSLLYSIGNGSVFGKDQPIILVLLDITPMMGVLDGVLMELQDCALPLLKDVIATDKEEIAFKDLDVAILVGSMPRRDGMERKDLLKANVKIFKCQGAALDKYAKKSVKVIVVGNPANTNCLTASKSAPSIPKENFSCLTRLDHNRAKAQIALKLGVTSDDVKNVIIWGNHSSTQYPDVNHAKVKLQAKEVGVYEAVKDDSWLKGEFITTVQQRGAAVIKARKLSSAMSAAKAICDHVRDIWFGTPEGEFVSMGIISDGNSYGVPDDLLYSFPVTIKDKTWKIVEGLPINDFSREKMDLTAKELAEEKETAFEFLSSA

Alcohol dehydrogenase [6] = molecular target: T1, Alcohol dehydrogenase; assay: In vitro inhibitory activity against horse liver Alcohol dehydrogenase (ADH)

Sequence of Glutamate dehydrogenase 1, mitochondrial (P00366 whole entry): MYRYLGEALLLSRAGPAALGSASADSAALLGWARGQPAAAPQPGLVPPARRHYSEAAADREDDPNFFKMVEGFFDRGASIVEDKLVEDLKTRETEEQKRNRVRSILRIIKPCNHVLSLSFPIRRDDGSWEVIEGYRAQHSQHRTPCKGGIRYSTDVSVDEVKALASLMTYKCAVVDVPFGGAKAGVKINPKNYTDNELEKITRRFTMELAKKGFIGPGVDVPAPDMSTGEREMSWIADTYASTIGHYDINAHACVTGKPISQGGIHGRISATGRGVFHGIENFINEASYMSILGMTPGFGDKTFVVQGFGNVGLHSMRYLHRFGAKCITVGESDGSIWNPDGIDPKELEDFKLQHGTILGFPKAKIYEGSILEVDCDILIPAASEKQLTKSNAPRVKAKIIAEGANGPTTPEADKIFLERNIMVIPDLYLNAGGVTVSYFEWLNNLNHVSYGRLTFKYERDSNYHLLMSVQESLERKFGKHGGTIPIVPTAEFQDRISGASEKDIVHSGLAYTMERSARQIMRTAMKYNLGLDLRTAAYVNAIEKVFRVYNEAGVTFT
Sequence of L-lactate dehydrogenase B chain (P00336 whole entry): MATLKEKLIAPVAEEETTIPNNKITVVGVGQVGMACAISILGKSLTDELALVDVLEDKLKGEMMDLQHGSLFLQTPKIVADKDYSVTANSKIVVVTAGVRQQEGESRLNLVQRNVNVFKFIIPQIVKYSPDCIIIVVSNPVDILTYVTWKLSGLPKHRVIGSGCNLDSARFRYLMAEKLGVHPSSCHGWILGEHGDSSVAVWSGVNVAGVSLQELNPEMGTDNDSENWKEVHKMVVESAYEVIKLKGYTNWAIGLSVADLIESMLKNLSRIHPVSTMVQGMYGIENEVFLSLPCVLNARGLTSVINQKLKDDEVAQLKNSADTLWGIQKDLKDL

| Ki [1] [µM] | Ki (Alcohol dehydrogenase [2]) [µM] | Ki [3] [µM] | Kd (Alcohol dehydrogenase [4]) [µM] | Ki [5] [µM] | Ki (Alcohol dehydrogenase [6]) [µM] | Compound |
| --- | --- | --- | --- | --- | --- | --- |
| 65.2 | 105 | – | – | – | – | NC(=O)c1csc([C@@H]2O[C@H](COP(=O)(O)O)[C@@H](O)[C@H]2O)n1 |
| 4.5 | – | 25.2 | 27 | 36.3 | 26.5 | NC(=O)c1csc([C@H]2O[C@@H](COP(=O)(O)OP(=O)(O)OC[C@H]3O[C@@H](n4cnc5c(N)ncnc54)[C@H](O)[C@@H]3O)[C@H](O)[C@@H]2O)n1 |
| > 10000 | > 10000 | – | – | – | – | NC(=O)c1csc([C@@H]2O[C@H](CO)[C@@H](O)[C@H]2O)n1 [TIAZOFURIN] |
| > 10000 | > 10000 | – | – | – | – | NC(=O)c1ccc[n+]([C@@H]2O[C@H](COP(=O)([O-])O)[C@@H](O)[C@H]2O)c1 [BETANMN] |
